# Bioassay records as filed in PubChem.
# STAT1 activator: STAT1 signaling activation; activation (% of control), % at 5.5 µM; NIH 3T3 STAT1-luciferase reporter, IFN-gamma, luminescence; 100% = IFN-gamma alone, no compound; 2.6% of 200,000 active;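 active = activation above the screen-wide mean activation plus 3 SD, cut at about 130% in these data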
# STAT3 act: activators of IL-6 induced STAT3 signaling; AID 871; 0.91% of 190,000 active; U3A cells, IL-6 STAT3-luciferase reporter, luminescence; 100% = signal with IL-6 EC80 alone; activation (% of control), % at 5.6 µM;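 active = activation above the screen-wide mean of compound activation plus 3 SD, cut at about 130% in these data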
#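 system = STAT3-luciferase reporter U3A cells | reagent = IL-6 stimulus at 33 ng/mL final | timing = 1 h compound pre-exposure, 6 h IL-6 stimulation, 37 °C | measured by = luminescence | evaluation = % activation versus median of IL-6-stimulated wells | control set = IL-6-only wells as 100% reference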
# NF-kB neuron act: compounds increasing NF-kB expression in human neuronal cells. NF-kB reporter expression; hits give high values. fold change at 12.5 µM. 1.6% of 190,000 active; in the data active = fold change above about 3.3
# STAT3 blocker: STAT3 signaling inhibition; 0.89% of 190,000 active; AID 862; U3A cells, IL-6 STAT3-luciferase reporter, luminescence; host cell line lacks STAT1; inhibition, % at 5.5 µM;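 active = inhibition above the mean inhibition across all screened compounds plus 3 SD, cut at about 44% in these data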
# STAT1 inh: inhibitors of IFN-gamma induced STAT1 signaling. NIH 3T3 STAT1-luciferase reporter, luminescence. inhibition, % at 5.5 µM. 0.35% of 200,000 active. AID 920;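 active = inhibition above a set limit, the mean inhibition across all tested compounds plus 3 SD, cut at about 34% in these data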
# APP 5'UTR act: APP 5'UTR luciferase reporter activation; SH-SY5Y APP 5'UTR luciferase reporter, luminescence; zero percent = DMSO vehicle wells; activation, % at 2 µM; 1% of 190,000 active;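 active = activation above a set limit, based on mean plus 3 SD of controls, cut at about 140% in these data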
# Hits are given with their value; n = inactive; x = no result given. Sampled rows, rich in hits. Any-hit rate of the full collection: about 4.9%.
SMILES,STAT1 activator,STAT3 act,NF-kB neuron act,STAT3 blocker,STAT1 inh,APP 5'UTR act
Nc1nc(Br)c2c(F)cccc2c1-c1ccc(F)cc1,n,n,n,n,n,n
CC(C)C1COC(c2cccc3ccccc23)=N1 (configuration not stated),143,n,3.7,n,n,n
Cc1c(/C(O)=C2/C(=O)C(=O)N(CCN3CCOCC3)C2c2cccs2)cnn1-c1ccccc1 (configuration not stated),142.8,n,n,n,n,n
CC(C)c1ccc(-c2nnc(N)s2)cc1,133,n,3.8,n,n,n
CCOc1ccc(NC(=O)CSc2nc3c([nH]c4ccccc43)c(=O)n2C)cc1,n,134,n,n,n,n
Cc1ccc(OCC(=O)NCc2cccs2)c([N+](=O)[O-])n1,n,n,n,n,n,n
CNC(=O)c1ccc(-c2ccc(OC)cc2)s1,138,n,4.6,n,n,n
Cc1ccc2c(c1)N(CC(=O)N1CCN(c3nc4ccccc4s3)CC1)C(=O)C(C)O2 (configuration not stated),n,n,n,n,n,n
Cc1ccc(C2CCN(C(=O)Nc3ccccc3)C2)cc1 (configuration not stated),n,n,n,n,n,n
Clc1ccccc1OCc1nnc(-c2ccccc2Br)o1,137.2,n,n,n,n,n
CCOC(=O)C1=NN(C(=O)COc2ccccc2)C(O)(c2ccc(Br)cc2)C1 (configuration not stated),n,n,n,n,n,n
Cc1c(SCCO)c(=O)[nH]c2cc3c(cc12)OCO3,n,n,n,n,n,x
CC(C)(C)c1csc(NC(=O)Nc2ccccc2)n1,136,n,4.9,n,n,n
CC(=O)N1CCN(S(=O)(=O)c2cccc(C(=O)Nc3nccs3)c2)CC1,130.6,n,n,n,n,n
c1ccc(-c2noc(CN3CCCC(OCc4ccccn4)C3)n2)cc1 (configuration not stated),n,n,n,n,n,n
O=C(NCc1ccccc1F)c1ccc2c(c1)OCO2,n,n,n,n,n,n
Cc1cccc2c1N(CCOc1ccccc1Cl)C(=O)C2=O,n,n,3.7,n,n,n
COc1cc2c(C(=O)N3CCN(c4cccc(Cl)c4)CC3)cn(CC(C)C)c(=O)c2cc1OC,n,n,n,n,n,n
CC(=O)COc1ccc2c3c(c(=O)oc2c1)CCCC3,n,n,n,n,n,n
CCN(CC)S(=O)(=O)c1ccc(NC(=O)COC(=O)CCc2cc(OC)c(OC)c(OC)c2)cc1,n,n,n,n,n,n
O=C(N/N=C/c1cccc([N+](=O)[O-])c1)c1cccs1,n,n,n,n,n,n
COc1ccc(OC)c(N=c2oc3cc(O)ccc3cc2C(N)=O)c1,n,n,n,n,n,n
COc1ccc(NC(=O)c2cc(C(C)C)on2)c(OC)c1,138,n,n,n,n,n
COc1ccc(-n2c(C)nc3c(cnn3-c3ccc(C)cc3)c2=O)cc1,n,n,n,n,n,n
O=C(Nc1nc2c(s1)CCCC2)c1nn(Cc2ccccc2)c(=O)c2ccccc12,n,n,n,n,n,n
SMILES,STAT1 activator,STAT3 act,NF-kB neuron act,STAT3 blocker,STAT1 inh,APP 5'UTR act
CCOc1cc(/C=N/NC(=O)c2cccs2)cc([N+](=O)[O-])c1O,128.6,n,n,n,n,n
Cc1cccc(N2CCN(C(=O)N3CCOCC3)CC2)c1C,n,n,n,n,n,n
COc1ccc(C(=O)/C=C/c2ccc(O)cc2)c(O)c1CC=C(C)C,n,n,5,n,n,n
O=C(O)C1CCN(C(=O)CSc2nc3ccccc3s2)CC1,n,n,n,n,n,n
CN1CCN(c2ccc(NC(=O)c3ccc4c(c3)OCCO4)cc2)CC1,132.3,n,n,n,n,141.3
O=C(C1=C[C@H](c2coc3ccccc3c2=O)C[C@H](OCCCCO)O1)N1CCN(Cc2ccc3c(c2)OCO3)CC1,n,x,n,x,n,n
Nc1ccc(Oc2cccc(Oc3ccc(N)cc3)c2)cc1,n,n,n,51.1,39.1,n
CC1CCN(C(=O)CSc2nc3ccccc3s2)CC1,131.9,n,n,n,n,n
O=C(Nc1ccncc1)c1cncc(Br)c1,n,n,n,n,n,n
Cc1ccsc1/C=N/NC(=O)c1ccc(-n2cccc2)cc1,129,n,n,n,n,n
O=C(NCCc1cccc(F)c1)/C(=C/c1cccnc1)NC(=O)c1ccccc1,n,n,n,n,n,n
COc1ccc(OC)c2c1sc(=NC(=O)C(C)(C)C)n2C,n,n,n,n,n,n
COCn1c(-c2ccc(OC)cc2)nc2ccccc21,128.8,n,n,n,n,n
